Assay results published in ChEMBL document CHEMBL2062435, “Synthesis and in vitro antibacterial activity of gemifloxacin derivatives containing a substituted benzyloxime moiety” (2012).

tested on: Staphylococcus epidermidis; test: Antimicrobial activity against extended spectrum beta-lactamases-producing methicillin-sensitive Staphylococcus epidermidis 10-11 after 18-24 hrs by two-fold serial dilution method; assay type: functional
Summary of the method: (§1)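 Agar-medium twofold serial dilution against Gram-positive and Gram-negative strains; MIC taken as the lowest compound concentration giving complete inhibition of bacterial growth after incubation at 35 °C for 18-24 h.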

SMILES	MIC [µg/mL]
COc1cc(F)c(CO/N=C2\CN(c3nc4c(cc3F)c(=O)c(C(=O)O)cn4C3CC3)CC2CN)cc1OC.CS(=O)(=O)O (racemic)	1

tested on: Pseudomonas aeruginosa; test: Antimicrobial activity against Pseudomonas aeruginosa 10-12 after 18-24 hrs by two-fold serial dilution method; assay type: functional; summary of the method: as §1

SMILES	MIC [µg/mL]
COc1cc(F)c(CO/N=C2\CN(c3nc4c(cc3F)c(=O)c(C(=O)O)cn4C3CC3)CC2CN)cc1OC.CS(=O)(=O)O (racemic)	> 128

tested on: Enterococcus faecalis; test: Antimicrobial activity against Enterococcus faecalis 10-5 after 18-24 hrs by two-fold serial dilution method; assay type: functional; summary of the method: as §1

SMILES	MIC [µg/mL]
COc1cc(F)c(CO/N=C2\CN(c3nc4c(cc3F)c(=O)c(C(=O)O)cn4C3CC3)CC2CN)cc1OC.CS(=O)(=O)O (racemic)	0.25

tested on: Enterococcus faecalis; test: Antimicrobial activity against Enterococcus faecalis 10-6 after 18-24 hrs by two-fold serial dilution method; assay type: functional; summary of the method: as §1

SMILES	MIC [µg/mL]
COc1cc(F)c(CO/N=C2\CN(c3nc4c(cc3F)c(=O)c(C(=O)O)cn4C3CC3)CC2CN)cc1OC.CS(=O)(=O)O (racemic)	2

tested on: Staphylococcus aureus; test: Antimicrobial activity against extended spectrum beta-lactamases-producing methicillin-resistant Staphylococcus aureus 10-15 after 18-24 hrs by two-fold serial dilution method; assay type: functional
Summary of the method: (§2)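 Agar twofold serial dilution MIC against clinical isolates. MIC was taken as the lowest concentration giving complete inhibition of bacterial growth after incubation at 35 °C for 18-24 h.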

SMILES	MIC [µg/mL]
COc1cc(F)c(CO/N=C2\CN(c3nc4c(cc3F)c(=O)c(C(=O)O)cn4C3CC3)CC2CN)cc1OC.CS(=O)(=O)O (racemic)	0.125

tested on: Pseudomonas aeruginosa; test: Antimicrobial activity against extended spectrum beta-lactamases-producing Pseudomonas aeruginosa 10-9 after 18-24 hrs by two-fold serial dilution method; assay type: functional; summary of the method: as §1

SMILES	MIC [µg/mL]
COc1cc(F)c(CO/N=C2\CN(c3nc4c(cc3F)c(=O)c(C(=O)O)cn4C3CC3)CC2CN)cc1OC.CS(=O)(=O)O (racemic)	> 128

tested on: Staphylococcus epidermidis; test: Antimicrobial activity against extended spectrum beta-lactamases-producing methicillin-resistant Staphylococcus epidermidis 10-13 after 18-24 hrs by two-fold serial dilution method; assay type: functional; summary of the method: as §2

SMILES	MIC [µg/mL]
COc1cc(F)c(CO/N=C2\CN(c3nc4c(cc3F)c(=O)c(C(=O)O)cn4C3CC3)CC2CN)cc1OC.CS(=O)(=O)O (racemic)	0.25

tested on: Pseudomonas aeruginosa; test: Antimicrobial activity against extended spectrum beta-lactamases-producing Pseudomonas aeruginosa 10-18 after 18-24 hrs by two-fold serial dilution method; assay type: functional; summary of the method: as §1

SMILES	MIC [µg/mL]
COc1cc(F)c(CO/N=C2\CN(c3nc4c(cc3F)c(=O)c(C(=O)O)cn4C3CC3)CC2CN)cc1OC.CS(=O)(=O)O (racemic)	> 128

tested on: Klebsiella pneumoniae; test: Antimicrobial activity against extended spectrum beta-lactamases-producing Klebsiella pneumoniae 10-1 after 18-24 hrs by two-fold serial dilution method; assay type: functional; summary of the method: as §1

SMILES	MIC [µg/mL]
COc1cc(F)c(CO/N=C2\CN(c3nc4c(cc3F)c(=O)c(C(=O)O)cn4C3CC3)CC2CN)cc1OC.CS(=O)(=O)O (racemic)	> 128

tested on: Pseudomonas aeruginosa; test: Antimicrobial activity against extended spectrum beta-lactamases-producing Pseudomonas aeruginosa 10-5 after 18-24 hrs by two-fold serial dilution method; assay type: functional; summary of the method: as §1

SMILES	MIC [µg/mL]
COc1cc(F)c(CO/N=C2\CN(c3nc4c(cc3F)c(=O)c(C(=O)O)cn4C3CC3)CC2CN)cc1OC.CS(=O)(=O)O (racemic)	> 128

tested on: Escherichia coli; test: Antimicrobial activity against extended spectrum beta-lactamases-producing Escherichia coli 10-2 after 18-24 hrs by two-fold serial dilution method; assay type: functional; summary of the method: as §1

SMILES	MIC [µg/mL]
COc1cc(F)c(CO/N=C2\CN(c3nc4c(cc3F)c(=O)c(C(=O)O)cn4C3CC3)CC2CN)cc1OC.CS(=O)(=O)O (racemic)	> 128

tested on: Escherichia coli; test: Antimicrobial activity against extended spectrum beta-lactamases-producing Escherichia coli 10-3 after 18-24 hrs by two-fold serial dilution method; assay type: functional; summary of the method: as §1

SMILES	MIC [µg/mL]
COc1cc(F)c(CO/N=C2\CN(c3nc4c(cc3F)c(=O)c(C(=O)O)cn4C3CC3)CC2CN)cc1OC.CS(=O)(=O)O (racemic)	> 128

tested on: Klebsiella pneumoniae; test: Antimicrobial activity against Klebsiella pneumoniae 10-4 after 18-24 hrs by two-fold serial dilution method; assay type: functional; summary of the method: as §1

SMILES	MIC [µg/mL]
COc1cc(F)c(CO/N=C2\CN(c3nc4c(cc3F)c(=O)c(C(=O)O)cn4C3CC3)CC2CN)cc1OC.CS(=O)(=O)O (racemic)	> 128

tested on: Escherichia coli; test: Antimicrobial activity against extended spectrum beta-lactamases-producing Escherichia coli 10-4 after 18-24 hrs by two-fold serial dilution method; assay type: functional; summary of the method: as §1

SMILES	MIC [µg/mL]
COc1cc(F)c(CO/N=C2\CN(c3nc4c(cc3F)c(=O)c(C(=O)O)cn4C3CC3)CC2CN)cc1OC.CS(=O)(=O)O (racemic)	> 128

tested on: Staphylococcus aureus; test: Antimicrobial activity against extended spectrum beta-lactamases-producing methicillin-sensitive Staphylococcus aureus 10-13 after 18-24 hrs by two-fold serial dilution method; assay type: functional; summary of the method: as §1

SMILES	MIC [µg/mL]
COc1cc(F)c(CO/N=C2\CN(c3nc4c(cc3F)c(=O)c(C(=O)O)cn4C3CC3)CC2CN)cc1OC.CS(=O)(=O)O (racemic)	0.03

tested on: Enterococcus faecium; test: Antimicrobial activity against Enterococcus faecium 10-9 after 18-24 hrs by two-fold serial dilution method; assay type: functional; summary of the method: as §1

SMILES	MIC [µg/mL]
COc1cc(F)c(CO/N=C2\CN(c3nc4c(cc3F)c(=O)c(C(=O)O)cn4C3CC3)CC2CN)cc1OC.CS(=O)(=O)O (racemic)	8

tested on: Staphylococcus aureus; test: Antimicrobial activity against extended spectrum beta-lactamases-producing methicillin-sensitive Staphylococcus aureus 10-14 after 18-24 hrs by two-fold serial dilution method; assay type: functional; summary of the method: as §1

SMILES	MIC [µg/mL]
COc1cc(F)c(CO/N=C2\CN(c3nc4c(cc3F)c(=O)c(C(=O)O)cn4C3CC3)CC2CN)cc1OC.CS(=O)(=O)O (racemic)	0.03

tested on: Staphylococcus aureus; test: Antimicrobial activity against Staphylococcus aureus ATCC […] after 18-24 hrs by two-fold serial dilution method; assay type: functional; summary of the method: as §1

SMILES	MIC [µg/mL]
COc1cc(F)c(CO/N=C2\CN(c3nc4c(cc3F)c(=O)c(C(=O)O)cn4C3CC3)CC2CN)cc1OC.CS(=O)(=O)O (racemic)	0.03
